Source: BindingDB's records for doi:10.1021/acs.jmedchem.6b01066 (University of Copenhagen, 2016)
pIC50: −log10 of the molar value.

Target: T1, Excitatory amino acid transporter 3 (Homo sapiens, UniProt P43005)
T1 sequence (P43005 whole entry): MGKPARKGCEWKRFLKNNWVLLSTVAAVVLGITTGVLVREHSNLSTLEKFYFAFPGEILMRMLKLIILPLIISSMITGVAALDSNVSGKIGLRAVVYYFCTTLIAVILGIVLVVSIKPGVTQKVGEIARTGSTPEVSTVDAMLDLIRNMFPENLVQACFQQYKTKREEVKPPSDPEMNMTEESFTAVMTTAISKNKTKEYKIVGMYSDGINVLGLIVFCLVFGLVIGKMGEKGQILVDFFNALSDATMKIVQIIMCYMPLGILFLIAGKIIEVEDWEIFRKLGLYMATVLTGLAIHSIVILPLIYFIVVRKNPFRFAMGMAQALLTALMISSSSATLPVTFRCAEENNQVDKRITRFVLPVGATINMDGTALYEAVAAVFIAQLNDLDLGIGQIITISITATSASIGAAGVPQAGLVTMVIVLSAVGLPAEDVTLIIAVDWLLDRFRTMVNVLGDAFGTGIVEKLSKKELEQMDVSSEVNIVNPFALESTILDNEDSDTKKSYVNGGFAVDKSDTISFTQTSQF
Test: Inhibition of [3H]-D-Asp uptake at human EAAT3 expressed in HEK293 cells measured after 3 mins by TopCount method
Method in brief: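 Stably transfected EAAT1-, EAAT2- or EAAT3-HEK293 lines grown in high-glucose GlutaMAX DMEM with 5% dialyzed FBS, penicillin/streptomycin and […]. Cells were seeded and reached confluence in 16−24 h, then washed in uptake buffer (HBSS, 20 mM HEPES, 1 mM CaCl₂, 1 mM MgCl₂, pH 7.4). Uptake ran 3 min at room temperature with 100 nM [³H]-D-aspartate plus test compound at varied concentrations. Two ice-cold washes, then scintillation counting. IC₅₀ from concentration−inhibition curves, n = 3−5.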

In the case of `N[C@H](C(=O)O)C(NC(=O)Oc1ccccc1)C(=O)O` (stereo partly specified), the pIC50 was 3.50.
